Screens deposited in PubChem by several laboratories.
This is a sample that favours compounds with a hit; in the whole collection about 4.2% have one here.
Ins promoter up – insulin promoter activators in MIN6 cells, imaging, high-content screening, mouse beta cells. MIN6 insulin promoter-GFP reporter; stronger effect = higher value. z-score at 5 µM. 190,000 compounds, 0.3% hits. AID 1625, 2009;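 active means z-score above 3 at 5 µM with at least 500 cells counted in the well; inconclusive means wells under 500 cells, flagged as cytotoxic or low count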
Rad51 HR inh – human RAD51 strand exchange inhibitors, primary screen, biochemical, fluorescence; DNA repair protein RAD51 homolog 1 (Homo sapiens), Q06609; hRad51 DNA strand exchange, fluorescence dequenching; inhibition, % at 10 µM; 200,000 compounds, 0.085% hits;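 active means inhibition above 40% at the single screening dose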;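 further: 0% = DMSO control wells and 100% = blanks with heterologous ssDNA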
Target sequence (Q06609 whole entry, looked up): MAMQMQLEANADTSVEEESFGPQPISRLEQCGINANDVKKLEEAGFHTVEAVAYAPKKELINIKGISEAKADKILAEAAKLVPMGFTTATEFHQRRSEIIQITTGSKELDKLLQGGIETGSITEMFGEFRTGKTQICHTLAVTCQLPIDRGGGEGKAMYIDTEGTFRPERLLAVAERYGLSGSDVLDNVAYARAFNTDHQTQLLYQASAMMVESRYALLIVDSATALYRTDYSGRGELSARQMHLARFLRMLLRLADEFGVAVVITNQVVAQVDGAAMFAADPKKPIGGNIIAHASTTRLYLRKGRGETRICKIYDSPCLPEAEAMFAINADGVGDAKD
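Test system – preformed human Rad51 ssDNA filaments · Reagent – Donor/quencher-labelled 47-bp dsDNA substrate · Incubation – 37 °C 15-min filament assembly, 30-min compound preincubation, 15-min exchange · Signal – FRET fluorescence dequenching, excitation 485 nm, emission 520 nm · Read-out – percent inhibition from fluorescence, normalised to plate control and blank means · Benchmarks – plate control and blank wells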
Cl transport mod – KCC2 cotransporter modulators, thallium flux, primary screen, cell-based, HEK293 KCC2, FluoZin-2 fluorescence, MLSMR; B-score of Tl+ flux slope (higher = more flux/activation; lower = inhibition) at 10 µM; 190,000 compounds, 2.2% hits; AID 1456, 2008; KCC2 cells, thallium flux FluoZin-2 fluorescence;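 active means thallium flux slope and its plate-corrected score both differing from the plate sample mean at a set confidence after two filtering rounds, in either direction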;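 further: slope of fluorescence scaled to starting intensity during 10 to 20 s after thallium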
Autophagy mod – autophagy modulators in MEF cells, primary screen, imaging, high-content, MEF GFP-LC3. MEF GFP-LC3 puncta imaging; test concentration mostly 10 µM. calls only at 10 µM (by protocol). 190,000 compounds, 0.98% hits. AID 463193, 2010;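 active means percentage of spot-positive cells more than 3 SD above its plate mean, without a fluorescence outlier flag or 80% toxicity; inconclusive means no clear call, values can overlap the other calls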;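 further: spot-positive cell cutoff set from DMSO-treated cells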
SKKanGAS inh – S. pyogenes SKKanGAS growth inhibitors in kanamycin, primary screen, streptokinase expression inhibitor project, SKKanGAS strain, BacTiter-Glo luminescence; AID 1662, 2009; 300,000 compounds, 1.3% hits; 6 h; inhibition, % at 7.5 µM;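 active means mean replicate score, as percent of positive control median, at least 50; inconclusive means mean below 50 but one replicate at or above 50; inactive means mean and every replicate below 50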;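 further: strain carries kanamycin resistance gene driven by streptokinase promoter and grows in 40 µg/ml kanamycin; loss of luminescence reflects streptokinase promoter inhibition or plain growth inhibition; 0% = median of DMSO wells and 100% = positive control at its reference dose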
WT yeast gro inh – growth inhibition of WT strain, primary screen, mitochondrial fusion inhibitor project, WT and mutant strains, chemical genetic; inhibition, % at 10 µM; AID 1362, 2008; 190,000 compounds, 2.1% hits; mitochondrial fusion phenotypic screen; in the data active means inhibition above about 58%; tested in S. cerevisiae
* marks the source's active call; other numbers are inactive results; i = inactive; ? = inconclusive; / = no result shown; + = active, no number.

SMILES	Ins promoter up	Rad51 HR inh	Cl transport mod	Autophagy mod	SKKanGAS inh	WT yeast gro inh
CC(=O)Nc1nnc(CCN(CCc2nnc(NC(C)=O)s2)[N+](=O)[O-])s1	1.18	18.6	-0.16	/	-2.8	/
O=C1NC(=O)C(CCc2ccncc2)(Cc2cccc(Cl)c2Cl)C(=O)N1c1ccc(Br)cc1 (stereo unspecified)	-1.47	1.0	0.188	i	18.1	74.5*
Cc1ccc2c(c1)C1CN(C)CCC1N2C(=O)c1cn(-c2ccccc2)nc1-c1ccccc1 (stereo unspecified)	0.27	1.5	-0.417	+	-3.2	86.1*
Cc1oc(-c2ccccc2)nc1CN1C(=O)CN=C(c2ccccc2)c2ccccc21	-0.62	/	-1	i	8.4	58.4*
CC1CCC2[C@@H](C)C(=O)OC3O[C@]4(C)CCC1C32OO4 (stereo partly specified)	/	/	/	/	3.8	/
Cc1nn(Cc2ccccc2)c(Cl)c1C(=O)NC1CCCc2ccccc21 (stereo unspecified)	0.7	-3.3	-2.95	+	31.6	29.5
Cc1nn(-c2ccccc2)c(Cl)c1C1C(C#N)=C(N)Oc2c1c(=O)oc1ccccc21 (stereo unspecified)	0.56	5.2	/	i	108.3*	43.9
C=CCn1c(O)c(C(C)=NC(C)c2ccccc2)c(=O)[nH]c1=O (stereo unspecified)	0.18	/	-0.39	/	-3.7	/
Cc1ccccc1CN1CCCN(Cc2ccc(Cl)cc2)S1(=O)=O	/	/	/	/	62.8*	/
CCCCCCn1c(=O)c(C(=O)Nc2ccncc2)c(O)c2ccccc21	-5.74	/	/	/	/	24.0
COC(=O)C1=C(C)NC(C)=C(C(=O)OC)C1c1ccccc1[N+](=O)[O-]	/	-7.0	17.1*	i	0.6	-7.3
COc1ccc(OC)c(N2C(=O)NC(=O)/C(=C/c3ccc([N+](=O)[O-])s3)C2=O)c1	/	9.9	-0.951	i	-1.2	22.2
O=C(CF)NC(NC(=S)Nc1ccccc1O)C(Cl)(Cl)Cl (stereo unspecified)	0.82	/	1.4	i	7.3	36.7
Oc1cccc2cccnc12	/	/	/	/	94.0*	/
CCCCCn1c(=O)c(C(=O)Nc2cnccn2)c(O)c2ccccc21	-5.71	-91.0	/	i	80.5*	4.7
Cc1cc2ccccc2c(=O)n1CC(=O)NCC(=O)N1CCC2(CC1)OCCO2	0.13	-4.8	/	+	-1.5	-4.5
S=P(NC1CCCCC1)(N1CC1)N1CC1	/	-5.5	-0.0896	/	-1.0	/
COc1cc(CN2CCN(c3cc(C)ccc3C)CC2)ccc1O	-8.07	/	-1.29	+	2.3	-2.3
O[C@@H]1CCCN2CCc3c([nH]c4ccccc34)[C@H]12	/	0.6	/	/	98.2*	/
CN(C)CCNC(=O)c1cccn(Cc2cccc(C(F)(F)F)c2)c1=O	-0.18	2.3	0.147	+	-2.3	-5.7
CCn1c(O)c(C(c2ccccn2)c2c(O)n(CC)c(=S)[nH]c2=O)c(=O)[nH]c1=S	/	-3.0	1.2	i	-0.3	96.5*
O=C1NCCN2CCCC12 (stereo unspecified)	1.2	0.9	0.123	i	/	13.1
O=C(Nc1cccnc1)c1c(O)c2c(n(Cc3ccccc3)c1=O)CCCC2	-1.35	-7.7	-0.394	i	52.4*	6.0
CN(C)C1C(=O)C(C(N)=O)=C(O)C2(O)C(=O)C3=C(O)c4c(O)cccc4C(C)(O)C3C(O)C12 (stereo unspecified)	/	/	/	/	105.0*	/
CC(C)(C)c1ccc(CSc2cnn(C(C)(C)C)c(=O)c2Cl)cc1	/	/	/	/	59.4*	/
SMILES	Ins promoter up	Rad51 HR inh	Cl transport mod	Autophagy mod	SKKanGAS inh	WT yeast gro inh
C[C@H]1CCC/C=C/C2C[C@H](O)CC2[C@H](O)/C=C/C(=O)O1 (stereo partly specified)	/	-1.0	-0.746	+	0.0	-3.0
CCCCCn1c(=O)c(C(=O)Nc2nc(CC(=O)OCC)cs2)c(O)c2ccccc21	-0.52	-2.0	0.877	i	71.0*	-16.9
CCC(=O)Nc1ccccc1	/	/	/	/	-6.3	/
CSc1ccc(C(=O)C2CCCN(Cc3cc4ccccc4[nH]3)C2)cc1 (stereo unspecified)	-0.22	-5.9	0.415	i	-0.9	66.2*
Cc1cccc(OP(=O)(Nc2ccc(F)cc2)Oc2cccc(C)c2)c1	-0.04	/	0.617	i	30.7	61.0*
COc1ccc(Oc2cc(NC(=O)c3nn(C)cc3[N+](=O)[O-])cc([N+](=O)[O-])c2)cc1	-0.81	0.1	-1.56	+	4.1	13.1
Cc1c(C(=O)N2CCC3(CC2)OCCO3)sc2ncnc(N3CCN(c4ccccn4)CC3)c12	0.2	-1.8	-0.112	i	/	0.5
CC[n+]1c(SC)ccc2cc(OC)ccc21	0.05	-8.0	1.48	i	-5.8	70.9*
O=C(/C=C/c1c[nH]c2ccccc12)c1c(O)n(CCc2ccccc2)c(=O)[nH]c1=O	/	i	i	/	85.3*	/
CCCCCCn1c(=O)c(C(=O)Nc2nnc(C)s2)c(O)c2ccccc21	0.01	8.8	/	i	-5.6	36.4
CCCCCn1c(=O)c(C(=O)Nc2cc(C)ccn2)c(O)c2ccccc21	/	/	/	/	2.9	/
O=c1[nH]c(=O)n(-c2ccccc2F)c(O)c1C=NCCC1=CCCCC1	0.33	-5.3	0.163	i	0.7	15.0
CCCCn1c(=O)c(C(=O)Nc2nnc(C(C)C)s2)c(O)c2ccccc21	0.75	-0.4	-0.0551	i	94.8*	69.1*
COC(=O)C1C2c3ccccc3C(c3ccccc32)C1C(=O)OC (stereo unspecified)	-0.84	5.2	1.34	i	0.9	4.0
CCc1ccc(N2C(=O)NC(=O)C(CCc3ccncc3)(CCc3ccncc3)C2=O)cc1	0.08	1.9	0.11	i	-4.1	14.5
Cc1ccc2c(c1)C1CN(C)CCC1N2C(=O)c1cccnc1Cl (stereo unspecified)	0.37	-9.8	/	/	-13.3	/
COc1ccccc1CCNC(=O)CCC(=O)N1CC2C[C@@H](C1)Cn1c2cccc1=O	/	/	/	/	3.2	/
CCN1C[C@]2(COC(=O)c3ccccc3N)CC[C@H](OC)C34[C@@H]5C[C@H]6[C@H](OC)[C@@H]5[C@](O)(C[C@@H]6OC)[C@@](O)([C@H]13)[C@@H](OC)[C@@H]42	/	/	/	/	7.3	/
COc1ccccc1OCCCn1cc(C(=O)c2ccco2)c2ccccc21	-0.22	-2.1	-1.52	i	18.8	31.0
Cc1csc(=N)n1Cc1ccccc1	-0.62	0.8	-0.00876	i	-4.8	5.5
CCC(=O)Nc1ccc(N2CCN(CC)CC2)c(Cl)c1	-0.05	/	0.736	i	-3.6	70.2*
O=c1oc2ccccc2c(O)c1C(c1ccc([N+](=O)[O-])cc1)c1c(O)c2ccccc2oc1=O	0.16	13.1	-1.56	i	61.9*	2.1
